Measured values published in ChEMBL document CHEMBL1795304, “Synthesis, antitumor and antimicrobial activities of 4-(4-chlorophenyl)-3-cyano-2-(β-O-glycosyloxy)-6-(thien-2-yl)-nicotinonitrile” (2011).

Columns and labels:
Format in all cases: functional
MCF7 [1] = test: Cytotoxicity against human MCF7 cells assessed as inhibition of cell viability at 100 ug/mL after 48 hrs by MTT assay; conditions: MCF7, 48 h
In short: (§1)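 MCF7 cells kept in DMEM with 10% FBS, 2 mM L-glutamine and antibiotics at 37 °C, 5% CO2. Cells plated at 0.5 × 10⁵ per well in serum-free medium and exposed for 48 h to DMSO-dissolved compound (25, 50, 100 µg/mL). MTT then added for 4 h and formazan dissolved in acidified isopropanol. Absorbance read at 570 nm in triplicate, expressed as % viability versus untreated cells.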

MCF7 [2] = test: Cytotoxicity against human MCF7 cells assessed as inhibition of cell viability at 50 ug/mL after 48 hrs by MTT assay; conditions: MCF7, 48 h; in short: as §1
MCF7 [3] = test: Cytotoxicity against human MCF7 cells assessed as inhibition of cell viability at 25 ug/mL after 48 hrs by MTT assay; conditions: MCF7, 48 h; in short: as §1
Staphylococcus aureus = test: Antimicrobial activity against Staphylococcus aureus at 1 ug/mL after 48 hrs by cup plate agar diffusion method; conditions: read-out: IZ
In short: (§2)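 Cup plate agar diffusion. Compounds dissolved in DMSO at 1 µg/mL. Plates incubated 48 h at 37 °C, then inhibition zone diameter measured in mm. DMSO served as solvent control and ampicillin as reference.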

Bacillus subtilis = test: Antimicrobial activity against Bacillus subtilis at 1 ug/mL after 48 hrs by cup plate agar diffusion method; conditions: read-out: IZ; in short: as §2
Escherichia coli = test: Antimicrobial activity against Escherichia coli at 1 ug/mL after 48 hrs by cup plate agar diffusion method; conditions: read-out: IZ; in short: as §2
Pseudomonas aeruginosa = test: Antimicrobial activity against Pseudomonas aeruginosa at 1 ug/mL after 48 hrs by cup plate agar diffusion method; conditions: read-out: IZ; in short: as §2

Compound	inhibition at 100 µg/mL (MCF7 [1])	inhibition at 50 µg/mL (MCF7 [2])	inhibition at 25 µg/mL (MCF7 [3])	zone of inhibition at 1 µg/mL (Staphylococcus aureus)	zone of inhibition at 1 µg/mL (Bacillus subtilis)	zone of inhibition at 1 µg/mL (Escherichia coli)	zone of inhibition at 1 µg/mL (Pseudomonas aeruginosa)
O=c1[nH]cc(F)c(=O)[nH]1 [FLUOROURACIL]	7%	0%	0%				
CC(=O)OC[C@H]1O[C@@H](Oc2nc(-c3cccs3)cc(-c3ccc(Cl)cc3)c2C#N)[C@H](OC(C)=O)[C@H]1OC(C)=O	8%	0%	0%				
CC(=O)OC[C@H]1O[C@@H](Oc2nc(-c3cccs3)cc(-c3ccc(Cl)cc3)c2C#N)[C@H](OC(C)=O)[C@@H](OC(C)=O)[C@H]1OC(C)=O	20%	5%	0%	12 mm	10 mm	5 mm	26 mm
N#Cc1c(-c2ccc(Cl)cc2)cc(-c2cccs2)nc1O[C@@H]1O[C@H](CO)[C@@H](O)[C@H]1O	0%	0%	0%	10 mm	7 mm	6 mm	28 mm
CC(=O)OC[C@H]1O[C@@H](Oc2nc(-c3cccs3)cc(-c3ccc(Cl)cc3)c2C#N)[C@H](OC(C)=O)[C@@H](OC(C)=O)[C@@H]1OC(C)=O	10%	5%	0%	8 mm	11 mm	3 mm	13 mm
N#Cc1c(-c2ccc(Cl)cc2)cc(-c2cccs2)nc1O[C@@H]1O[C@H](CO)[C@@H](O[C@@H]2O[C@H](CO)[C@H](O)[C@H](O)[C@H]2O)[C@H](O)[C@H]1O				5 mm	3 mm	0 mm	10 mm
N#Cc1c(-c2ccc(Cl)cc2)cc(-c2cccs2)nc1O[C@@H]1O[C@H](CO)[C@@H](O)[C@H](O)[C@H]1O	0%	0%	0%	3 mm	1 mm	0 mm	0 mm
CC1(C)S[C@@H]2[C@H](NC(=O)[C@H](N)c3ccccc3)C(=O)N2[C@H]1C(=O)O [AMPICILLIN]				7 mm	6 mm	2 mm	23 mm
COc1cccc2c1C(=O)c1c(O)c3c(c(O)c1C2=O)C[C@@](O)(C(=O)CO)C[C@@H]3O[C@H]1C[C@H](N)[C@H](O)[C@H](C)O1 [DOXORUBICIN]	50%	15%	6%				
N#Cc1c(-c2ccc(Cl)cc2)cc(-c2cccs2)nc1O[C@@H]1O[C@H](CO)[C@H](O)[C@H](O)[C@H]1O				0 mm	0 mm	0 mm	0 mm
N#Cc1c(-c2ccc(Cl)cc2)cc(-c2cccs2)nc1O[C@@H]1O[C@H](CO)[C@H](O)[C@H]1O				3 mm	3.5 mm	2 mm	9 mm
CC(=O)OC[C@H]1O[C@@H](O[C@H]2[C@H](OC(C)=O)[C@@H](OC(C)=O)[C@H](Oc3nc(-c4cccs4)cc(-c4ccc(Cl)cc4)c3C#N)O[C@@H]2COC(C)=O)[C@H](OC(C)=O)[C@@H](OC(C)=O)[C@H]1OC(C)=O	10%	5%	0%				
CC(=O)OC[C@H]1O[C@@H](Oc2nc(-c3cccs3)cc(-c3ccc(Cl)cc3)c2C#N)[C@H](OC(C)=O)[C@@H]1OC(C)=O	12%	7%	2%	9 mm	8 mm	3 mm	25 mm
